Screening data (PubChem BioAssay)
The list is not random: actives were taken first. Their share in the collection is about 2%.
Hck Nef HTS = blocks Nef-activated human Hck kinase | AID 463187 | 220,000 compounds, 0.68% hits | P08631 | Recombinant Hck-YEEI plus Nef, Z-Lyte FRET kinase assay | inhibition, % at 20 µM;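 active means Hck-Nef kinase inhibition above about 50%, limit read from the data; inactive means inhibition below that limit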
Target sequence (P08631 whole entry, looked up): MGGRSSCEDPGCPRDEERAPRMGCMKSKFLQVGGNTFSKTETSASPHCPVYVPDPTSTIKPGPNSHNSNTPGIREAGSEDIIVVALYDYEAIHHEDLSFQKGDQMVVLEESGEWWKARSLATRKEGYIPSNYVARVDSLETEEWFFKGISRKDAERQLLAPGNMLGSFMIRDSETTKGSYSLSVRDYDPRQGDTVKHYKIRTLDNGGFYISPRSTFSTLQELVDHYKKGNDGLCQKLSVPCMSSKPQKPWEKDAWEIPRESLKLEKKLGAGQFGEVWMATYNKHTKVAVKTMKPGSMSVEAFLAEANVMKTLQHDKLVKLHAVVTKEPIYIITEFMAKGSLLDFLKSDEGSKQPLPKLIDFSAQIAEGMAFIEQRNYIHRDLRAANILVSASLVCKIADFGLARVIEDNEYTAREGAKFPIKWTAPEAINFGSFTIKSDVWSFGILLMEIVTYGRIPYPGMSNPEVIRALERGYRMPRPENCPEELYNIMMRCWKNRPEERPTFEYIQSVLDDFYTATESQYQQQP
14-3-3 Bad PPI = disrupts binding of bovine 14-3-3 zeta to phospho-Bad peptide | 220,000 compounds, 0.71% hits | inhibition, % at 21.7 µM | TR-FRET 14-3-3zeta/Dy647-pBad peptide displacement, 1 h | P63103 | AID 781;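 active means inhibition above about 70%, limit read from the data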
p47phox inh = inhibitors of human p47phox binding | P14598 | p47phox/p22phox peptide binding, fluorescence polarization, 2 h | inhibition, % at 24.7 µM | 220,000 compounds, 0.53% hits
eIF4E-4G inh = eIF4E/eIF4G interaction inhibition in translation initiation. P63073+Q04637. 220,000 compounds, 0.37% hits. TR-FRET eIF4E-eIF4GI(517-606) binding, 2 h. inhibition, % at 21.7 µM
Diaph act CS = counter-screen for diaphorase-based assays: diaphorase activators and chemical reducers | Diaphorase/resazurin coupled assay, resorufin fluorescence, 16 min; active compounds read high; 1 = vehicle wells, 0 = NADH-free wells | activation factor at 20 µM | 190,000 compounds, 0.005% hits;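 active means diaphorase activity raised at least twofold by the compound at 20 µM; inactive means activation factor below 2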
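Material: Clostridium kluyveri diaphorase, purified enzyme; Quantity: enzyme 0.07 U/mL final; Medium: HEPES pH 7.4 buffer with MgCl2 and Tween 20; Dosing: single compound dose of 20 µM, 1% DMSO final; Schedule: 16 min reaction at room temperature; Measured by: red resorufin fluorescence at 544/590 nm excitation/emission.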
Hck-Nef confirm = confirmation of Hck-Nef kinase inhibitors | shares compounds with Hck Nef HTS | calls only at 10 µM | 1,300 compounds, 28% hits | Recombinant Hck-YEEI:Nef, Z-Lyte FRET kinase assay;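 active means average inhibition of at least 50%, with Z-scores no higher than 3 in both the phospho-tyrosine peptide and fluorescence counterscreens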
Large screens that a line does not name were inactive (follow-up assays come after a bar, where shown).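 How the source made its calls, unless noted: active means inhibition above about 30% (limit read from the data); inactive means the rest.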

C#CCOCCOCCOCCNc1nc(N2CCN(C(=O)[C@H]([C@@H](C)CC)n3cc(CCCN=C(N)N)nn3)CC2)nc(N2CCN(C(=O)[C@H](CCCCN)n3cc(CCCC)nn3)CC2)n1	none
CCc1nc2n(n1)C(O)c1cc([N+](=O)[O-])ccc1S2 (configuration not stated)	none (no result: Diaph act CS)
Cc1ccc(C(=O)Nc2cccc(C(F)(F)F)c2)cc1NC(=O)c1ccno1	Hck Nef HTS 75 (no result: Diaph act CS) | Hck-Nef confirm active
CCOC(=O)C1=NOC(C(=O)NN(C)c2ncc(C(F)(F)F)cc2Cl)C1 (configuration not stated)	Hck Nef HTS 60 | Hck-Nef confirm inactive
O=C(Nc1ccccn1)c1cc2cc([N+](=O)[O-])ccc2s1	none
COc1cc(OC)c(/C=N/NC(=O)c2ccc(NC(C)=O)cc2)cc1Br	Hck Nef HTS 55, 14-3-3 Bad PPI 76, eIF4E-4G inh 42 | Hck-Nef confirm inactive
Cc1[nH]n(-c2ccccc2)c(=S)c1C=Nc1ccc([N+](=O)[O-])cc1	p47phox inh 87.4
COc1ccc(C(=O)Nc2ccccc2-c2nnn(CC(=O)Nc3ccc4c(c3)OCCO4)n2)cc1	Hck Nef HTS 60 | Hck-Nef confirm inactive
Cc1c2c(=O)n(-c3nc4ccccc4s3)nc-2cc(O)n1Cc1ccccc1	Hck Nef HTS 84, eIF4E-4G inh 32 (no result: Diaph act CS) | Hck-Nef confirm inactive
CN(CCc1nc2ccc(Cl)cc2[nH]1)Cc1nc(CC2CC2)no1	none
O=C(CN(Cc1cccs1)C(=O)CNS(=O)(=O)c1ccc(Cl)cc1)NCC1CCCO1 (configuration not stated)	Hck Nef HTS 53 | Hck-Nef confirm inactive
N#CCOC(=O)/C=C/c1ccc2c(c1)OCO2	none
CCC(C)Nc1nc(N)c([N+](=O)[O-])c(Nc2cc(OC)ccc2OC)n1 (configuration not stated)	Hck Nef HTS 52 (no result: Diaph act CS) | Hck-Nef confirm inactive
O=C(c1cccnc1)N1CCN(C/C=C/c2ccccc2)CC1	none
O=C(c1cnn(C(=O)COc2ccccc2F)c1)c1cc(F)ccc1O	Hck Nef HTS 75 (no result: Diaph act CS) | Hck-Nef confirm active
COc1ccc2[nH]c(=O)c(C(=O)O)cc2c1	none
C=CCOc1ccc(Br)cc1/C=C1/SC(=Nc2ccc(C(=O)O)cc2)NC1=O	Hck Nef HTS 59 | Hck-Nef confirm active
COc1ccc(NC(=O)/C(C#N)=C/c2ccc3c(c2)n(C)c(=O)n3C)cc1	none
O=C1NN(c2ccc(Cl)cc2)C(=O)/C1=C\c1ccc(-c2cccc(C(=O)O)c2)o1	Hck Nef HTS 53, eIF4E-4G inh 32 | Hck-Nef confirm inactive
COCCNC(=S)NCCc1ccc(Cl)cc1Cl	none
COc1ccc(C(=O)C(OC(=O)c2ccc(C)c(NC(C)=O)c2)c2ccccc2)cc1 (configuration not stated)	none
Clc1ccccc1-c1nc2nc3ccccc3nc2n1-c1ccc2c(c1)OCO2	p47phox inh 174.3
N#Cc1c(-c2ccc(Cl)cc2)c2c([nH]c1=O)-c1ccccc1OC2	none (no result: Diaph act CS)
O=C(Nc1ccc2oc(-c3cccnc3)nc2c1)c1cc2ccccc2o1	none
CC(C)(C)C(=O)Nc1ccc(-c2cc3cc(Cl)ccc3o2)cc1	none (no result: Diaph act CS)
O=[N+]([O-])c1ccccc1-c1ccc(/C=N/n2cnnc2)o1	none
COc1ccccc1NC(=O)c1cc2c(s1)-c1ccccc1S(=O)(=O)C2	Hck Nef HTS 52 (no result: Diaph act CS) | Hck-Nef confirm inactive
N#C/C(=C\c1ccccc1OCc1ccc(C(=O)O)cc1)C(=O)Nc1ccc(O)cc1	Hck Nef HTS 69 | Hck-Nef confirm inactive
COc1ccc(OCC(=O)Nc2nc3ccc(NC(C)=O)cc3s2)cc1	Hck Nef HTS 51 | Hck-Nef confirm inactive
O=C(c1cccn2c(=O)c3ccccc3nc12)N1CCN(Cc2ccc3c(c2)OCO3)CC1	none (no result: 14-3-3 Bad PPI, eIF4E-4G inh)
Cc1ccc2nc(-c3ccccc3)c(-c3ccccc3)nc2c1	none
CCc1cc2c(C)cc(=O)oc2cc1OC(=O)C1CCCN1C(=O)OC(C)(C)C (configuration not stated)	Hck Nef HTS 75 | Hck-Nef confirm inactive
CC(C)C1N(C(N)=S)N=CC1(C)C (configuration not stated)	none (no result: Diaph act CS)
COC(=O)Cc1ccc(NC(=O)c2ccccc2Br)cc1	none
CCOc1cccc2cc(C(=O)NCCC3=CCCCC3)c(=O)oc12	none
O=C(CC1C(=O)NCCN1C(=S)Nc1ccccc1)Nc1ccc2c(c1)OCCO2 (configuration not stated)	none
